Source: PMC5816172 (Proceedings of the National Academy of Sciences of the …, 2018)
Entries after “also recorded” stand apart in the source; their conditions may differ. Read-outs that look alike come from different tables or passages of the source.

Assays:
caspase-1 = test: Caspase-1 activity assay in J774A.1 cell lysates; assay type: cell-based, mouse; settings: J774A.1, LPS/NIG, 50 µM, P = 0.003
AIM2 inflammasome = AIM2 inflammasome activation in J774A.1 cells; assay type: cell-based, mouse; settings: J774A.1, LPS and Poly(dA:dT)
Summary of the method: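 J774A.1 murine macrophages primed with LPS, then stimulated with the dsDNA analog Poly(dA:dT) for AIM2 or with flagellin for NLRC4, in the presence of test compound. Secreted mature IL-1β and TNFα were measured in supernatants. Data are mean ± SEM from three independent experiments.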

J774A.1 cells = test: LDH release from J774A.1 cells; assay type: cell-based, mouse; settings: J774A.1, LPS/ATP, P < 0.05
Summary of the method: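 J774A.1 cells were stimulated with LPS plus ATP in the presence of increasing concentrations of test compound. LDH release was measured and reported as mean ± SEM. Data are representative of three independent experiments.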

Human safety study = assay type: in vivo
Summary of the method: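 Phase 1 study in 35 healthy subjects receiving single oral doses or 8 consecutive daily doses of up to 1,000 mg. Monitoring covered treatment-emergent and non-treatment-emergent adverse events and vital signs. Serum lipids, urinalysis, liver function enzymes and acute phase proteins were compared with baseline in each cohort.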

[1] = test system: mRNA levels of nlrp3, asc, caspase1, il1b, and il18; test: Real-time PCR of inflammasome genes in J774A.1 cells; assay type: cell-based, mouse; settings: J774A.1, LPS/ATP, 100 to 0.1 µM
IκB = test: Flow cytometry of phosphokinases in spleen cells from treated mice; assay type: in vivo, mouse
Summary of the method: (§1)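 Mice were given test compound or saline vehicle. Spleen-derived CD11b+CD3− cells were analysed either fresh (steady state) or after 30 min of in vitro LPS stimulation. Phosphorylation of NF-κB, IκB, IKK and IRAK4 was assessed by flow cytometry. Data are mean ± SEM.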

NLRP3-ASC [2] = molecular target: T1, NLRP3-ASC (Mus musculus, UniProt Q8R4B8); test: Immunofluorescence and FRET analysis of NLRP3-ASC in J774A.1 cells; assay type: cell-based; settings: J774A.1, LPS and nigericin, 10 µM
Summary of the method: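 J774A.1 cells stimulated with LPS plus nigericin with test compound at 10 µM. After PBS wash: fixed and permeabilised in 70–30 acetone–methanol, blocked 1 h in 10% normal donkey serum. […] Then Alexa555/Alexa488 secondaries 1 h at room temperature, DAPI nuclei. FRET = Transfer − (Fd/D) − (Fa/Aa). Three independent experiments.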

NLRP3-ASC [3] = molecular target: T1, NLRP3-ASC; test: Immunoprecipitation of NLRP3-ASC association in J774A.1 cells; assay type: cell-based; settings: J774A.1, LPS and nigericin
NLRP3 inflammasome = NLRP3 inflammasome stimulation of human monocyte-derived macrophages; assay type: cell-based; settings: Macrophage
[4] = Human pharmacokinetic study, repeated daily oral dosing for 8 d; assay type: in vivo; settings: for Cmax: both, human, plasma, oral
Summary of the method: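 Fasted healthy subjects received repeated daily oral doses of 100, 300 or 1,000 mg for 8 d. Plasma concentrations were followed on day 1 and day 8. Group mean maximum concentration and elimination half-life were determined on day 8.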

[5] = test system: il1b, caspase1, and nlrp3 mRNA levels; test: Real-time PCR in human neutrophils; assay type: cell-based; settings: LPS/ATP
Summary of the method: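 Human neutrophils from four healthy donors were stimulated with LPS and ATP in the presence of test compound. Levels of il1b, caspase1 and nlrp3 mRNA are expressed as fold change, mean ± SEM.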

Hck = test: Phosphoarray assay in HMDM; assay type: cell-based, human; settings: LPS/nigericin, 10 µM, one donor
Fyn = test: Phosphoarray assay in HMDM; assay type: cell-based, human; settings: LPS/nigericin, 10 µM, one donor
NF-κB = test: Flow cytometry of phosphokinases in spleen cells from treated mice; assay type: in vivo, mouse
Summary of the method: as §1

IRAK4 = test: as above; assay type: in vivo, mouse
Summary of the method: as §1

IKK = test: as above; assay type: in vivo, mouse
Summary of the method: as §1

[6] = test system: mice challenged with LPS-induced systemic inflammation; test: In vivo LPS challenge; set-up: species or system mouse
Summary of the method: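 Male C57BL/6J mice (22–26 g) received 200 mg/kg in 200 µL saline i.p. every 12 h × 5, or saline alone. One hour after the last dose: LPS (E. coli 055:B5) 5 mg/kg i.p., killed 2 h later. Peritoneal lavage with 10 mL cold PBS, spun 1,000 × g, 5 min. Spleen, lung, liver and quadriceps homogenates spun 13,000 × g, 20 min, 4 °C; cytokines normalised to total protein. n = 7–8 per group.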

[7] = fresh CD11b+CD3- spleen cells, mice 200 mg/kg i.p. x5, vs vehicle
[8] = spleen cells from treated mice, LPS 30 min ex vivo
[9] = 200 mg/kg i.p. every 12 h for five doses, 2 h after i.p. LPS 5 mg/kg
[10] = 200 mg/kg i.p. x5, 2 h after LPS, organ homogenates

T1 sequence (Q8R4B8 whole entry): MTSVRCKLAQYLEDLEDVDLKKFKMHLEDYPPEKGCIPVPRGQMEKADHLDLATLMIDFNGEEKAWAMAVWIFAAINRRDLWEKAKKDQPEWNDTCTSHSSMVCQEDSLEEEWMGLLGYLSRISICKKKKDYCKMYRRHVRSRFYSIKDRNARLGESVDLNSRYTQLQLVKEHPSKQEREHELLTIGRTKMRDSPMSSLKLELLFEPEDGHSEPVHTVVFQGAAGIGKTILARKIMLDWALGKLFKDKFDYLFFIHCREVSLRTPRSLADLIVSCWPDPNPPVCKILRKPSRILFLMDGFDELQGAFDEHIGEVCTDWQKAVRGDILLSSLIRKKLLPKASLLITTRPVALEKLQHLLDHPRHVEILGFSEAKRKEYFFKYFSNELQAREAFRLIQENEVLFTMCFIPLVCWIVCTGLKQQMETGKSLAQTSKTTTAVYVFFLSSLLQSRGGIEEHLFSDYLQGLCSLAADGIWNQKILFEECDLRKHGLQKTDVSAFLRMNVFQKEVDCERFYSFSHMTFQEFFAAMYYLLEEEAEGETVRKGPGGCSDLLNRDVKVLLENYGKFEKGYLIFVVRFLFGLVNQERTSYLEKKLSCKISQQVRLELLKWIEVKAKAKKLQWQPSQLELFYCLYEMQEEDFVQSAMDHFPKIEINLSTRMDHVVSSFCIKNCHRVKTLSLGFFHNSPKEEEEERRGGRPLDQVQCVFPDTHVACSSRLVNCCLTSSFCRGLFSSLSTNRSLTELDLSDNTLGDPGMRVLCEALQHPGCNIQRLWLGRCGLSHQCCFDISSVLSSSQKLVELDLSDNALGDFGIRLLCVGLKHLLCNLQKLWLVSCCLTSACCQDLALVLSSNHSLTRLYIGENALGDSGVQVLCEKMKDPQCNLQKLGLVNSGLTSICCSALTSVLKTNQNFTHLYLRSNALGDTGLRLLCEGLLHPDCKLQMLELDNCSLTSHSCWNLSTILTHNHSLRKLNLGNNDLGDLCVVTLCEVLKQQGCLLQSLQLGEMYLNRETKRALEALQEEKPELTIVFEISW

## CS(=O)(=O)CCC#N [OLT1177]
caspase-1
  reduction of activated caspase-1 in cell lysates: 35%
AIM2 inflammasome
  release of IL-1β and TNFα following AIM2 inflammasome activation: no effect
J774A.1 cells
  release of LDH (cell death): significantly reduced
Human safety study; all cohorts incl. placebo, 100-1,000 mg single and multiple dose
  subjects reporting treatment-emergent adverse events: Seven of 35 subjects
Human safety study; all cohorts, each resolved spontaneously
  relationship of reported AEs to OLT1177 (investigator): unrelated
Human safety study; any time during the study
  hematologic or coagulation values vs baseline: No significant changes
Human safety study; oral doses up to 1,000 mg each day for 8 d
  overall safety / toxicities in healthy humans: neither adverse effects nor biochemical or hematological changes; also recorded: safe and well-tolerated; also recorded: no clinical, hematological, or organ toxicities observed
Human safety study; subjects exposed to OLT1177
  physical examination vs predrug examination: no change
[1]
  mRNA levels of nlrp3, asc, caspase1, il1b, and il18: no effect
IκB; [7]
  steady-state phosphorylated IκB: no statistically significant changes
IκB; [8]
  phosphorylated IκB after in vitro LPS: significant reduction
NLRP3-ASC [2]
  ASC speck structures (immunofluorescence): reduction
  NLRP3-ASC association (FRET intensity): significant lower
NLRP3-ASC [3]
  NLRP3-mediated ASC recruitment (immunoprecipitation): reduction
NLRP3 inflammasome; read-out: maximal inhibition of IL-1β secretion
  inhibition at 1 µM: 60%
NLRP3 inflammasome; read-out: maximal inhibition of IL-18 secretion
  inhibition at 1 µM: 70%
[4]; 100 mg/d for eight consecutive days
  mean maximum plasma concentration at steady state: 36.0 µM
[4]; 300 mg/d for eight consecutive days
  mean maximum plasma concentration at steady state: 118.6 µM
[4]; 1,000 mg/d for eight consecutive days
  mean maximum plasma concentration at steady state: 310.9 µM
[4]; 100 mg
  Cmax: 4800 ng/mL
[4]; 300 mg
  Cmax: 15800 ng/mL
[4]; 1000 mg
  Cmax: 41400 ng/mL
[5]
  il1b, caspase1, and nlrp3 mRNA levels: without affecting
Hck
  reduction in Hck phosphorylation: 43%
Fyn
  reduction in Fyn phosphorylation: 35%
NF-κB; [7]
  steady-state constitutive phosphorylated NFκB: significantly reduced
NF-κB; [8]
  phosphorylated NF-κB after in vitro LPS: significant reduction
IRAK4; [7]
  steady-state phosphorylated IRAK4: no statistically significant changes
IRAK4; [8]
  phosphorylated IRAK4 after in vitro LPS: no change
IKK; [7]
  steady-state phosphorylated IKK: no statistically significant changes
IKK; [8]
  phosphorylated IKK after in vitro LPS: significant reduction
[6]; [9]
  reduction of peritoneal fluid CXCL1: 30%
  reduction of peritoneal fluid IL-6: 44%
  reduction of peritoneal fluid myeloperoxidase (MPO): 80%
[6]; [10]
  TNFα content in lung, liver, spleen, and skeletal muscle: no significant changes
  total IL-1β content in lung, liver, spleen, and skeletal muscle: significantly decreased
